From ChEMBL document CHEMBL1142957, “Total structure and inhibition of tumor cell proliferation of laxaphycins” (J Med Chem, 2007)
Active and inactive are the calls of the source. The calls are words filed in the database; no cut-off is given here.

What was measured:
[1] = Cytotoxicity against teniposide-resistant CEM/VM1 cells after 72 hrs; format: cell-based; details: Homo sapiens, CEM-VM1, 72 h
Procedure, shortened: (§1)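 Leukemic lymphoblasts (parent CCRF-CEM, Pgp-overexpressing CEM/VLB100, topo II-altered CEM/VM-1) grown in RPMI 1640 with 10% FCS and antibiotics, 37 °C, 5% CO2. Serial dilutions in medium added to 2 × 10⁵ cells/mL for 3 days, medium not renewed. Survivors counted on a Coulter counter. Triplicate, averaged.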

DLD-1 = assay: Antiproliferative activity against human DLD1 cells at 5 uM after 48 hrs by RRT assay; format: functional, cell-based
Procedure, shortened: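 Adherent lines in supplemented Glutamax MEM, 37 °C, 5% CO2. Seeded 5 × 10³ cells/well, adhered 16 h, then treated 48 h continuously, alone or in combination, in 0.5% DMSO (solvent control). Resazurin 25 µg/mL in MEM added, 1 h at 37 °C, fluorescence 530/590 nm. Survival = % of control after blank subtraction; IC50 from concentration–survival curve. Two independent assays in triplicate.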

CCRF-CEM [2] = assay: Antiproliferative activity against CCRF-CEM cells at 20 uM after 72 hrs; format: functional, cell-based; details: Homo sapiens; procedure, shortened: as §1
CCRF-CEM [3] = assay: Cytotoxicity against drug-sensitive CCRF-CEM cells after 72 hrs; format: cell-based; details: Homo sapiens; procedure, shortened: as §1
[4] = Cytotoxicity against vinblastine-resistant CEM/VLB100 cells after 72 hrs; format: cell-based; details: Homo sapiens, CEM/VLB100, 72 h; procedure, shortened: as §1
CCRF-CEM [5] = assay: Ratio of IC50 for vinblastine-resistant CEM/VLB100 cells over IC50 for drug-sensitive CCRF-CEM cells; format: functional, Homo sapiens
CCRF-CEM [6] = assay: Ratio of IC50 for teniposide-resistant CEM/VM1 cells over IC50 for drug-sensitive CCRF-CEM cells; format: functional, Homo sapiens

## C/C=C1/NC(=O)[C@H](CCO)NC(=O)C[C@@H](CCCCC)NC(=O)CNC(=O)[C@H](CC(C)C)NC(=O)[C@@H]([C@@H](C)CC)NC(=O)[C@H]([C@@H](C)CC)NC(=O)[C@@H](CC(C)C)NC(=O)[C@@H](Cc2ccccc2)NC(=O)[C@H](CCO)NC(=O)[C@@H]2C[C@@H](O)CN2C1=O [LAXAPHYCIN A]
[1]
  IC50: > 20 µM
DLD-1
  Activity: inactive
CCRF-CEM [2]
  Activity: inactive
CCRF-CEM [3]
  IC50: > 20 µM
[4]
  IC50: > 20 µM

## CCCCCCC[C@@H]1CC(=O)N[C@@H](C(C)C)C(=O)N[C@H]([C@@H](O)C(C)C)C(=O)N[C@@H](C)C(=O)N[C@H](CC(C)C)C(=O)N[C@@H](CCC(N)=O)C(=O)N(C)[C@@H]([C@@H](C)CC)C(=O)N[C@H]([C@@H](O)C(N)=O)C(=O)N[C@@H]([C@@H](C)O)C(=O)N2CCC[C@H]2C(=O)N[C@H](CC(C)C)C(=O)N[C@@H]([C@@H](C)O)C(=O)N1 [LAXAPHYCIN B2]
[1]
  IC50: 4.14 µM
CCRF-CEM [3]
  IC50: 4.15 µM
CCRF-CEM [5]
  Ratio IC50: 0.8
[4]
  IC50: 3.33 µM
CCRF-CEM [6]
  Ratio IC50: 1
